An excerpt weighted towards active compounds, which were near 3.4% of everything screened.
Ecoli rRNA inh: inhibits bacterial ribosomal RNA function over humanized ribosomes. E. coli WT GFP vs humanized-ribosome RFP mutants, fluorescence, 24 h; stronger effect = lower value; DMSO median 0, no signal -100. GFP signal change (wild-type ribosome), % (no concentration beside the values). 350,000 tested, 1.6% active;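 active = significant combined selectivity score with lowered wild-type GFP, culture density cut under 30%, mutant RFP and density less affected; inactive = any of these conditions unmet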
ERAP1 inh: inhibitors of human ERAP1 aminopeptidase; Q9NZ08; recombinant ERAP1, Leu-AMC fluorescence, 60 min; inhibition, % at 10.7 µM; 340,000 tested, 0.15% active; AID 652197;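 active = mean replicate inhibition of at least 30%, or all replicates individually reaching that 30% level; inactive = mean below 30% and not every replicate reaching it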;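 also: 0% = neutral control wells and 100% = L-leucinethiol positive control wells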
MLL AF4-AF9 inh: inhibitors of human MLL-AF4/AF9 interaction; P42568; AlphaScreen, biotin-AF4 peptide binding to FLAG-AF9; inhibition, % at 10 µM; 350,000 tested, 0.47% active; AID 651704;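 active = every replicate reaching a set inhibition limit, whatever the replicate mean, cut at about 25% in these data; inconclusive = mean inhibition reaches that limit but some replicates miss it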;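 also: 0% = plate neutral control median and 100% = total signal loss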
E-sel inducer: E-selectin induction on HUVECs; P16581; HUVEC E-selectin immunofluorescence imaging; normalized: neutral wells 0, TNF-alpha wells 100; activation, % at 7.58 µM; 260,000 tested, 0.37% active; AID 686992;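 active = mean E-selectin-positive cell signal at least 10% of the positive control, reached in at least 60% of replicates, without over 20% cell loss; inconclusive = no rule given, readout overlaps actives, possibly toxicity-flagged; inactive = the rest, including those meeting only one limit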
Target sequence (P16581 whole entry, looked up): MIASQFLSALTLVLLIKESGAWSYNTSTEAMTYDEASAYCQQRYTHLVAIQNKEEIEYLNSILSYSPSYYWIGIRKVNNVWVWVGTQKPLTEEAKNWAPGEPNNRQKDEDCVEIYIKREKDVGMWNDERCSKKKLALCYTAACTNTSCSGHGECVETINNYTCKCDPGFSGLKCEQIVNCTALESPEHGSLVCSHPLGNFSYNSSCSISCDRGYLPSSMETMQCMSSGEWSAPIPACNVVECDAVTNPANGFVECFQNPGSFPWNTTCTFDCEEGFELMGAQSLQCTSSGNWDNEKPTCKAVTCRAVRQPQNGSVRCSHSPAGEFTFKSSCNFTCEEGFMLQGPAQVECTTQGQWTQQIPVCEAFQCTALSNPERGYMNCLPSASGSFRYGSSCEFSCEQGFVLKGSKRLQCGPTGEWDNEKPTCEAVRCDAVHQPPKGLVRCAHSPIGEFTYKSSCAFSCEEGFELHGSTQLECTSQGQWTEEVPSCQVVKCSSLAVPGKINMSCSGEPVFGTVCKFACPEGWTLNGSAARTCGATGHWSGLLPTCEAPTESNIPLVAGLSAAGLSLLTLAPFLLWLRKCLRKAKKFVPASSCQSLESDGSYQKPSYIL
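System: HUVEC / Compound: single concentration / Signal: immunofluorescence imaging / Read-out: percent E-selectin-positive cells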
S100A4 inh HTS: S100A4-myosin IIA interaction inhibition. P26447. S100A4/TAMRA-MyoIIA peptide fluorescence polarization. 360,000 tested, 0.14% active. inhibition, % at 10.7 µM. AID 652163;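 active = mean inhibition of at least 70% across replicates, with every replicate also reaching that level; inconclusive = mean inhibition reaches 70% but some replicates fall short; inactive = mean inhibition below 70%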
Target sequence (P26447 whole entry, looked up): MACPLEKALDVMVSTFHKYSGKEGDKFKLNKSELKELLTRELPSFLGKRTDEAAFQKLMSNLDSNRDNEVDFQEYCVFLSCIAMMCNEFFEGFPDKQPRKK
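Test system: S100A4 monomer protein; Medium: HEPES pH 7.2 with CaCl2, KCl, NaCl, DTT, Triton; Probe or stimulus: TAMRA-labelled myosin IIA heavy-chain peptide probe, 5 nM; Doses: one dose per compound; Times: polarization read 5 min after assay mix addition, stable 5–60 min; Benchmarks: neutral control DMSO, positive control TFP.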
SIRT5 block: inhibitors of human sirtuin-5 desuccinylase; Purified SirT5, succinyl-peptide AMC, trypsin-coupled fluorescence; inhibition, % at 15 µM; 330,000 tested, 1.1% active; AID 652115; Q9NXA8; in the data active = inhibition above about 15%; inconclusive = no clear call, values can overlap the other calls
* hit, by the source's call; ? = inconclusive; . = no result shown.

SMILES	Ecoli rRNA inh	ERAP1 inh	MLL AF4-AF9 inh	E-sel inducer	S100A4 inh HTS	SIRT5 block
CCNC(=O)/C(C#N)=C/c1c(N(Cc2ccccc2)Cc2ccccc2)nc2ccccn2c1=O	-17.9*	-3.0	11.9	0.7	0.8	0.0
COc1ccc(OC)c(CCNC(=O)c2ccc(CS(=O)Cc3ccc(Cl)cc3)o2)c1 (centres undefined)	-28.4*	-2.8	3.3	0.8	-1.4	-0.1
O=C(O)c1ccc(N/N=C/c2ccc(-c3cccc(Cl)c3)o2)cc1	-39.0*	-24.9	3.5	0.3	3.4	4.3
CCCCNc1nc2sc3c(c2c(=O)n1-c1cccc(Cl)c1)CCN(C)C3	-6.8	-3.1	.	.	-12.0	-7.3
COc1ccc(NC(=O)N(C)C[C@H]2Oc3c(NS(=O)(=O)c4cn(C)cn4)cccc3C(=O)N([C@@H](C)CO)C[C@H]2C)cc1	1.5	-1.8	-3.0	-14.4	5.3	0.7
COc1ccccc1/C=C\C=N\NC(=O)CCn1nnc2ccccc21	-2.6	-2.5	4.1	.	2.8	2.5
COC(=O)c1cc(OC)c(OC)cc1NC(=O)C(C)Sc1ccc(C)cc1 (centres undefined)	-26.1*	-3.2	-30.3	.	-0.3	-0.7
CN(C)CC(=O)N[C@@H]1CC[C@@H](CCNC(=O)Nc2ccc(F)cc2)O[C@@H]1CO	1.5	-1.9	7.3	1.0	34.8	-35.9
COc1cccc(OCc2nnc(SCc3cc(=O)[nH]c4ccccc34)o2)c1	3.1	-1.9	38.3*	-0.6	2.7	-0.4
COc1ccc2c3c(n(C)c2c1)[C@@H](CO)N(Cc1nccs1)CC31CCN(C(=O)CC2CC2)CC1	-0.6	.	.	.	.	.
O=C(Cc1ccncc1)N1CC(=O)N2[C@H](C1)[C@@H](c1ccc(C3=CCCC3)cc1)[C@@H]2CO	1.7	-2.1	-1.1	0.7	-2.3	0.6
COCC(=O)Nc1ccc2c(c1)[C@H]1C[C@@H](CC(=O)OC)O[C@H](CO)[C@H]1O2	1.6	.	.	-0.5	.	.
COc1cc(/C=N/NC(=S)NC2CC3CCC2C3)ccc1O (centres undefined)	-25.9*	.	9.8	.	21.2	2.0
COc1ccc(CNc2ncnc3c2[nH]c2cc(OC)c(OC)cc23)cc1	-58.5	.	8.6	66.9*	-6.9	.
O=c1c(/C=N/O)c(Nc2ccccc2)nc2ccccn12	-19.8*	-2.6	8.7	.	4.2	1.1
C[C@@H]1CN([C@@H](C)CO)C(=O)c2cc(NS(=O)(=O)c3ccccc3)ccc2O[C@@H](C)CCCCO[C@H]1CN(C)Cc1ccc(C(F)(F)F)cc1	2.1	-1.0	1.9	-0.1	5.5	17.7*
CCC(=O)Nc1ccc2c(c1)C(=O)N(C)[C@@H]1CC[C@H](CC(=O)N[C@@H](C)c3ccccc3)O[C@@H]1CO2	1.0	1.2	1.9	0.1	8.1	4.8
COC(=O)C[C@H]1CC[C@@H]2[C@H](COc3ccc(NC(=O)c4cccc(OC)c4)cc3C(=O)N2C)O1	-2.7	3.3	0.5	-0.1	-7.8	1.0
COc1cccc(-c2cc3nc4c(c(NCC(C)(C)CN(C)C)n3n2)CCCC4)c1	-52.2	15.2	16.5	3.8	-1.3	-4.1
O=C1CN(S(=O)(=O)Cc2ccccc2)C[C@H]2[C@H](c3ccc(C#CCC4CCCC4)cc3)[C@@H](CO)N12	7.4	0.4	2.2	-0.9	-0.3	9.5
COc1ccc(-c2ccc(C(=O)NCc3ccc(N4CCN(C)CC4)cc3)c3occc23)c(C)c1	.	4.7	36.9*	1.7	-0.2	-3.6
COc1ccc(O)c(/C=N/NC(=S)Nc2cccnc2)c1	-27.6*	-1.2	5.5	.	-3.0	-6.2
COc1ccc2c3c([nH]c2c1)[C@H](CO)N(Cc1cccc(Cl)c1)CC31CN(C(C)=O)C1	-5.7	0.3	-3.1	-0.5	6.1	6.6
O=[N+]([O-])c1c(Nc2ccc(O)cc2)cc(Cl)c2nonc12	-18.7	42.2*	9.4	-0.2	10.2	17.3*
CCCNC(=O)N1[C@@H](CO)[C@@H](c2ccccc2)[C@@H]1CNC(=O)c1ccc(F)cc1	-10.2	.	.	0.0	.	.
SMILES	Ecoli rRNA inh	ERAP1 inh	MLL AF4-AF9 inh	E-sel inducer	S100A4 inh HTS	SIRT5 block
Cc1ccccc1/C=C1\C(=O)Nc2ccc(F)cc21	-5.4	0.1	8.5	-0.1	3.3	-3.7
CN1[C@@H]2c3ccc(-c4cccc(F)c4)c(=O)n3C[C@H]1[C@H](CO)[C@H]2C(=O)Nc1nccs1	0.7	3.2	-0.8	-0.1	18.5	-1.9
Cc1ccc(S(=O)(=O)N2C[C@@H]3CCCC[C@@H]3[C@@H](C)[C@H]2c2cn(Cc3ccccc3)c3ncccc23)cc1	9.1	0.4	1.2	0.0	1.3	22.1*
CO[C@H]1CN(C)C(=O)c2cc(NC(C)=O)ccc2OC[C@@H](C)N(Cc2ccc(F)cc2)C[C@@H]1C	-5.2	1.1	0.8	0.1	-25.0	3.2
c1ccc(-c2nc(-c3cccs3)[nH]c2-c2ccccc2)cc1	10.2	1.3	9.9	.	-2.7	15.4*
COc1ccc2ccc3cccc[n+]3c2c1	16.2	43.2*	-1.8	.	-2.6	-35.3
COc1ccccc1CNS(=O)(=O)c1cccs1	2.7	0.0	1.5	.	-2.9	88.7*
CCCNC(=O)N1C[C@H]2[C@@H](c3ccccc31)[C@@H](CO)N2C(=O)Nc1ccccc1	0.9	-3.0	-0.8	-0.3	2.0	10.9
Cc1ccc(NC(=O)CN(C)CC(=O)Nc2ccc(N3CCOCC3)cc2)cc1F	-21.4*	1.4	6.8	.	7.6	-6.1
O=S(=O)(/N=C(/c1ccc(F)cc1)N1CCCCC1)c1ccc(Cl)cc1	-22.2*	-3.1	-0.4	0.6	-1.6	0.3
O=C(C[C@@H]1CC[C@@H]2[C@H](COC[C@@H](O)CN2Cc2ccc(Cl)cc2)O1)NCCc1ccccc1	-3.7	1.5	0.5	0.0	-2.8	3.1
CCC(=O)N[C@@H]1CC[C@H](CCn2cc(-c3cccc(OC)c3)nn2)O[C@@H]1CO	1.4	1.1	0.2	2.1	3.0	0.2
